APJ ag – agonists of human APJ apelin receptor; P35414; CHO-K1 APJ PathHunter beta-arrestin, luminescence; 0% DMSO wells, 100% apelin; activation, % at 20 µM; 330,000 tested, 0.11% active; AID 2520;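 active = activation more than six SD over the plate average, tested at 20 µM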;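 also: 0% = DMSO alone and 100% = apelin-13 at 10 nM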
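Assay system: CHO-K1 APJ beta-arrestin complementation cell line / Compound: single test compound dose, 20 µM final, 1% DMSO / Times: overnight seeding, 90 min compound at 25 °C, 1 h detection / Technique: beta-gal luminescence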
iPSC survival up – enhancers of human iPSC single-cell survival; hiPSC single-cell survival, ATPlite luminescence; 100% = ROCK inhibitor wells, 0% = DMSO; survival enhancement, % at 20 µM; 360,000 tested, 0.044% active; in the data active = survival enhancement above about 18%;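 also: cells exposed to compounds for 16 hours before the ATP read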
CXCR6 block – CXCR6 (human) receptor inhibition | inhibition, % at 20 µM | CHO-K1 PathHunter CXCR6 beta-arrestin, luminescence | 360,000 tested, 0.36% active; in the data active = inhibition above about 34%, passing the limit was not always enough;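 also: antagonist mode with CXCL16 agonist at 10 nM final; 0% = 10 nM CXCL16 with DMSO and 100% = unstimulated wells without agonist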
Target sequence (O00574 whole entry, looked up): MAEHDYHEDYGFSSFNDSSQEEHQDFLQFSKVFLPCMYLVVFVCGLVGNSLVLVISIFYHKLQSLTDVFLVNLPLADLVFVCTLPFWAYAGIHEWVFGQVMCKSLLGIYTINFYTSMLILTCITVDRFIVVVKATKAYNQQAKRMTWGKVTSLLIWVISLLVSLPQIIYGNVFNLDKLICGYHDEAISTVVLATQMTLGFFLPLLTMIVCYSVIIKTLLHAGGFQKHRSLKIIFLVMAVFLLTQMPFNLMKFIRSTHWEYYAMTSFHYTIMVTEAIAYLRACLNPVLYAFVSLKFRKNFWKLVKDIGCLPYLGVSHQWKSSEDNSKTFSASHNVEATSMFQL
APJ antagonist – antagonists of human APJ apelin receptor | inhibition, % at 20 µM | AID 2521 | CHO-K1 APJ beta-arrestin complementation, luminescence | P35414 | 330,000 tested, 0.32% active;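 active = inhibition above about 40% at 20 µM, limit read from the data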;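 also: cells challenged with 10 nM apelin-13 agonist together with compound; plate controls were apelin-13 plus DMSO wells for no effect and DMSO wells lacking apelin-13 for full effect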
CCR6 antag – blocks CCL20-driven beta-arrestin recruitment at human CCR6; P51684; CHO-K1 CCR6 PathHunter beta-arrestin, luminescence, CCL20-stimulated; inhibition, % at 20 µM; 340,000 tested, 0.49% active; AID 493098;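 active = compounds whose inhibition of the agonist-driven luminescence signal at 20 µM reaches about 50%, limit read from the data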;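 also: cells stimulated with CCL20 at 14 nM final; plate controls were DMSO with CCL20 for no effect and DMSO without agonist for full effect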
EBI2 block – EBI2 (human) antagonism; P32249; 360,000 tested, 0.81% active; EBI2 beta-arrestin recruitment, luminescence, 7a,25-OHC stimulated; inhibition, % at 5 µM; in the data active = inhibition above about 38%;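 also: enzyme fragment complementation signal reports receptor beta-arrestin coupling in cells; 0% = agonist plus DMSO wells and 100% = wells without agonist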
Target sequence (P32249 whole entry, looked up, the tested form may be a part): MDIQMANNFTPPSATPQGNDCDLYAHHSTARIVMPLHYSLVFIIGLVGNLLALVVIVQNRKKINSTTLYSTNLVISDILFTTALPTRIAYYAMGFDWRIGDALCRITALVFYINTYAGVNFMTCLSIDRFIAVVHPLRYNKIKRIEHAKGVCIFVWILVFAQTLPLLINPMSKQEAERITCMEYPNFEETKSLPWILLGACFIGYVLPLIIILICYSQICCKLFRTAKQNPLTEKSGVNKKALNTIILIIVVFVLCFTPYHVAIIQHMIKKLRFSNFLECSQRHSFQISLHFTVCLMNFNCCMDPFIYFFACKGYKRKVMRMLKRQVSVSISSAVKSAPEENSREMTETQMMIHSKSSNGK
APJ ag conf – APJ receptor agonism confirmation. shares compounds with APJ ag. CHO-K1 APJ PathHunter beta-arrestin, luminescence. activation, % at 20 µM. 310 tested, 10% active. AID 2764;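 active = activation above 40%, taking the highest of four retests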;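 also: plate controls were DMSO wells for no effect and apelin-13 at 10 nM for full effect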
APJ antag confirm – APJ receptor antagonism confirmation | APJ beta-arrestin recruitment, luminescence, antagonist mode | inhibition, % at 20 µM | shares compounds with APJ antagonist | 950 tested, 66% active; in the data active = inhibition above about 50%
* hit, by the source's call; x = not tested or not shown. Rows were chosen to be rich in hits. Some 1.5% of all compounds tested hit in one or more screens of this group.

SMILES | APJ ag | iPSC survival up | CXCR6 block | APJ antagonist | CCR6 antag | EBI2 block | APJ ag conf | others
COc1cc(C(=O)N2CCN(C(=O)c3ccccc3)CC2)cc(OC)c1OC | -1 | 1 | -1 | 13 | -18 | -1 | x
COc1ccccc1-c1nnc(SCC(=O)NNC(=O)c2ccccc2F)n1C | -3 | 0 | 8 | -9 | -4 | 9 | x
COc1cc2c(cc1NC(=O)c1ccc(C)c([N+](=O)[O-])c1)oc1ccccc12 | 1 | -2 | -1 | 13 | -1 | 0 | x
COc1ccccc1-n1c(SC(C)C(=O)NCC2CCCO2)nc2cc(Cl)ccc2c1=O (stereo not drawn) | -10 | 1 | 16 | 35 | 30 | 13 | x
CCCCCCCCCn1c2c(c(=N)c3c1CCC3)CCCC2 | 10* | 0 | -15 | 41* | 16 | -15 | 7 | APJ antag confirm=38
O=C1Nc2ccccc2C1=Nc1ccc(F)cc1 | -14 | 0 | 34 | 49* | 68* | 10 | x | APJ antag confirm=119*
COC(=O)C1=C(Cn2cnc3ccccc32)NC(=O)NC1c1cc(C)ccc1C (stereo not drawn) | 76* | -2 | 3 | 46* | 14 | -29 | 62* | APJ antag confirm=29
CC(C)(C)c1cc(Cl)c(O)c(NC(=S)NC(=O)c2cccnc2)c1 | -9 | 1 | 40* | 67* | 52* | 19 | x | APJ antag confirm=78*
CCOc1ccc(NS(=O)(=O)c2cc(C(=O)NCCN3CCOCC3)ccc2C)cc1 | 1 | -1 | -6 | -7 | 8 | -4 | x
O=C(COC(=O)CNS(=O)(=O)c1ccc(Cl)cc1)NC1CCCCC1 | -8 | 0 | 3 | -13 | -1 | 4 | x
Cc1ccc(SCC(=O)OCC(=O)NC(C)c2ccc(Br)cc2)cc1 (stereo not drawn) | 0 | 0 | 1 | 13 | 14 | 12 | x
N/C(=N\OC(=O)c1ccc(Cl)c([N+](=O)[O-])c1)c1ccccn1 | 17* | 0 | -21 | -43 | -18 | 23 | 7
CCCCCCCNC(=O)CN1N=C(c2ccc(C)cc2)CCC1=O | -4 | 0 | 9 | 6 | 2 | 6 | x
NC(c1ccccc1)c1ccncc1 (stereo not drawn) | -5 | 0 | 4 | 21 | 8 | -9 | x
O=C(N/N=C/c1ccc(O)c([N+](=O)[O-])c1)C1CC1(c1ccccc1)c1ccccc1 (stereo not drawn) | -4 | -4 | 27 | 41* | 34 | 9 | x | APJ antag confirm=16
COc1ccc(-c2ccc3c(c2)S(=O)(=O)c2cccc(C(=O)NC4CCCC4)c2C3=O)cc1OC | 9.0* | -1 | 3 | 1 | -3 | -21 | 11
O=C(Nc1ccc(-c2nc3ccccc3o2)cc1)c1ccc(N2CCOCC2)c([N+](=O)[O-])c1 | 29* | -2 | 7 | 9 | 8 | -36 | 24
CCOc1cc2[nH]c(=S)n(CCCC(=O)NCc3ccccn3)c(=O)c2cc1OCC | 118* | 0 | -2 | 8 | 13 | 1 | 29
Cc1ccc(Cl)cc1N1C(=O)CC(Sc2ccccc2N)C1=O (stereo not drawn) | x | -3 | -2 | x | x | 0 | x
Cc1cccc(NC(=S)NC(=O)/C=C/c2ccccc2)n1 | 11* | -1 | -5 | -57 | -8 | -36 | 28
CC(=O)Nc1ccc(NC(=O)C(NS(=O)(=O)c2cccc3nsnc23)C(C)C)cc1 (stereo not drawn) | -2 | 0 | 0 | -3 | 7 | -8 | x
O=C(CCCC(=O)Nc1cccc(Br)c1)N/N=C/c1cc([N+](=O)[O-])ccc1O | -20 | 0 | 38 | 49* | 43 | 14 | x | APJ antag confirm=71*
COc1ccc(NC(=O)c2cc(-c3ccc(C)o3)nc3ccccc23)c(OC)c1 | -1 | -1 | 10 | 15 | 5 | -14 | x
O=C(CNc1ccc(Br)cc1)c1ccccc1 | -14 | -1 | 45* | 94* | 81* | 31 | x | APJ antag confirm=104*
COc1cccc(NC(=O)N(C)C[C@@H]2Oc3cc(Br)ccc3S(=O)(=O)N([C@@H](C)CO)C[C@H]2C)c1 | x | -1 | 6 | x | x | -5 | x
SMILES | APJ ag | iPSC survival up | CXCR6 block | APJ antagonist | CCR6 antag | EBI2 block | APJ ag conf | others
Cc1cc(C)c2nc(C)cc(N/N=C/c3ccc(O)cc3)c2c1 | 42* | -1 | 5 | 1 | 8 | -4 | 30
C=CCNS(=O)(=O)c1cc2c3c(c1)CCN3C(=O)CC2 | -2 | 0 | 5 | -5 | -3 | -8 | x
Cc1cc(C)cc(CC(=O)N2CCC2(C)C(=O)NS(=O)(=O)c2cccc(F)c2)c1 (stereo not drawn) | x | -2 | -8 | x | x | -3 | x
c1ccc(-c2nc(N3CCCCCC3)nc(-n3ccnc3)n2)cc1 | 26* | 0 | 4 | -12 | 28 | 11 | 12
COCCN(C(=O)c1csnn1)C(C(=O)NC1CCCC1)c1ccccc1F (stereo not drawn) | 1 | -1 | 6 | 53* | 6 | -1 | x | APJ antag confirm=25
COc1ccccc1Nc1nc(-c2ccc3c(c2)NC(=O)CO3)cs1 | 2 | 6 | -12 | -13 | 0 | 20 | x
CCCn1c(N)c(N(CCOC)C(=O)COC(=O)CSc2cc(C)c3ccccc3n2)c(=O)[nH]c1=O | -9 | 0 | -12 | 7 | 4 | 4 | x
N/C(Cc1ccc(Cl)c(Cl)c1)=N\OC(=O)c1ccc(Br)o1 | 21* | 0 | -8 | -36 | -2 | -7 | 18
O=S(=O)(c1ccc(NC(=S)NCCc2ccccc2)cc1)N1CCOCC1 | 0 | 1 | 10 | -11 | -4 | 10 | x
CC(C)C(NC(=O)C1CCCCC1)C(=O)NCCc1ccccc1 (stereo not drawn) | -6 | 0 | 28 | 41* | 31 | 9 | x | APJ antag confirm=43
Cc1ccc(C)c(NC(=O)/C(C#N)=C/c2ccc(Sc3nncn3C)c([N+](=O)[O-])c2)c1 | 44* | x | x | -5 | x | x | 37
CCn1cnc2cc(NCc3ccc(OC)cc3)ccc21 | -2 | -2 | 2 | -5 | -13 | 1 | x
NC(=O)c1ccccc1NCC(=O)c1ccc(F)cc1 | -15 | 0 | 27 | 82* | 99* | 3 | x | APJ antag confirm=140*
Cc1ccc(NC(=O)CCOc2ccccc2C)cc1C | -2 | 1 | 6 | 9 | 3 | 16 | x
COc1ccc(C2=C(N)c3ccccc3C2=O)cc1 | 0 | -2 | 8 | 12 | 19 | -4 | x
CCOC(=O)[C@H]1[C@H]2COc3ccc(Cl)cc3[C@@H]2N2C(=O)c3ccc(Cl)cc3NC(=O)[C@@]12C | -1 | 2 | 18 | 0 | 12 | -4 | x

Screening results from PubChem BioAssay.
